Results from ChEMBL document CHEMBL1121685, “Development of new mitomycin C and porfiromycin analogues” (J Med Chem, 1981).

Key:
Mus musculus [1] = assay: Effect of compound on total white blood cell count in BDG1 male mice, after intraperitoneal administration at a dose of 12.8 mg/kg on day 7; format: functional
Method in brief: (§1)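 Single ip dose given on day 0 to BDG1 male mice over a descending dose series. Total white blood cell count is expressed as % change from untreated control on days 3, 5 and 7. Significance is flagged at p ≤ 0.05 and p ≤ 0.01.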

Mus musculus [2] = assay: Minimum effective dose that show activity against P-388 murine leukemia cells in CDF1 female mice, after intraperitoneal administration (optimal dose is 12.8 mg/kg); format: functional; conditions: P388, ip, read-out: MED
Method in brief: (§2)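 10⁶ P-388 ascites cells implanted ip in CDF₁ female mice. Six mice per dose, 10 saline-injected controls, and a concurrent mitomycin C reference group. %T/C = median survival time of treated/control × 100. MED is the lowest dose giving %T/C > 125. Therapeutic ratio = optimal dose/MED.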

Mus musculus [3] = assay: Effect of compound on total white blood cell count in BDG1 male mice, after intraperitoneal administration at a dose of 25.6 mg/kg on day 7 (highest dose was twice the optimal dose); format: functional
Mus musculus [4] = assay: Effect of compound on total white blood cell count in BDG1 male mice, after intraperitoneal administration at a dose of 25.6 mg/kg on day 3 (highest dose was twice the optimal dose); format: functional
Mus musculus [5] = assay: Antitumor activity against P-388 murine leukemia cells in CDF1 female mice after intraperitoneal administration at the specified optimal dose of 12.8 mg/kg; format: functional
Mus musculus [6] = assay: Effect of compound on total white blood cell count in BDG1 male mice, after intraperitoneal administration at a dose of 25.6 mg/kg on day 5 (highest dose was twice the optimal dose); format: functional
Mus musculus [7] = assay: Effect of compound on total white blood cell count in BDG1 male mice, after intraperitoneal administration at a dose of 12.8 mg/kg on day 3; format: functional
Method in brief: (§3)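 BDG₁ male mice received a single ip dose on day 0. The dose series topped out at the LD₅₀ level, or at twice the optimal dose for some agents. Total white blood cell count was taken on days 3, 5 and 7 and expressed as % change from untreated controls. Significance was set at p ≤ 0.05 or p ≤ 0.01.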

Mus musculus [8] = assay: Effect of compound on total white blood cell count in BDG1 male mice, after intraperitoneal administration at a dose of 12.8 mg/kg on day 5; format: functional; method in brief: as §3
[9] = Therapeutic ratio is expressed as ratio of optimal dose and minimum effective dose; format: ADME; conditions: mouse; read-out: TR; method in brief: as §2
Mus musculus [10] = assay: Effect of compound on total white blood cell count in BDG1 male mice, after intraperitoneal administration at a dose of 3.98 mg/kg on day 5; format: functional; method in brief: as §1
Mus musculus [11] = assay: Effect of compound on total white blood cell count in BDG1 male mice, after intraperitoneal administration at a dose of 3.98 mg/kg on day 7; format: functional; method in brief: as §1
Mus musculus [12] = assay: Effect of compound on total white blood cell count in BDG1 male mice, after intraperitoneal administration at a dose of 5.3 mg/kg on day 5; format: functional
Method in brief: (§4)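 Single ip dose given on day 0 to BDG₁ male mice. Total white blood cell count measured on days 3, 5 and 7, expressed as % change from control. Highest dose was at the LD₅₀, or at twice the optimal dose where so footnoted. Significance reported at p ≤ 0.05 and p ≤ 0.01. D marks death of one or more mice.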

Mus musculus [13] = assay: Effect of compound on total white blood cell count in BDG1 male mice, after intraperitoneal administration at a dose of 2.24 mg/kg on day 7; format: functional; method in brief: as §1
Mus musculus [14] = assay: Effect of compound on total white blood cell count in BDG1 male mice, after intraperitoneal administration at a dose of 5.3 mg/kg on day 7; format: functional; method in brief: as §4
Mus musculus [15] = assay: Effect of compound on total white blood cell count in BDG1 male mice, after intraperitoneal administration at a dose of 3.98 mg/kg on day 3; format: functional; method in brief: as §1
Mus musculus [16] = assay: Effect of compound on total white blood cell count in BDG1 male mice, after intraperitoneal administration at a dose of 2.98 mg/kg on day 7; format: functional; method in brief: as §1
Mus musculus [17] = assay: Minimum effective dose that show activity against P-388 murine leukemia cells in CDF1 female mice, after intraperitoneal administration (optimal dose is 3.2 mg/kg); format: functional; conditions: P388, ip, read-out: MED; method in brief: as §2
Mus musculus [18] = assay: Effect of compound on total white blood cell count in BDG1 male mice, after intraperitoneal administration at a dose of 2.24 mg/kg on day 3; format: functional; method in brief: as §1
Mus musculus [19] = assay: Antitumor activity against P-388 murine leukemia cells in CDF1 female mice after intraperitoneal administration at the specified optimal dose of 3.2 mg/kg; format: functional
Mus musculus [20] = assay: Effect of compound on total white blood cell count in BDG1 male mice, after intraperitoneal administration at a dose of 2.98 mg/kg on day 3; format: functional; method in brief: as §1
Mus musculus [21] = assay: Effect of compound on total white blood cell count in BDG1 male mice, after intraperitoneal administration at a dose of 5.3 mg/kg on day 3; format: functional; method in brief: as §4
Mus musculus [22] = assay: Effect of compound on total white blood cell count in BDG1 male mice, after intraperitoneal administration at a dose of 2.24 mg/kg on day 5; format: functional; method in brief: as §1
Mus musculus [23] = assay: Effect of compound on total white blood cell count in BDG1 male mice, after intraperitoneal administration at a dose of 2.98 mg/kg on day 5; format: functional; method in brief: as §1
Mus musculus [24] = assay: Effect of compound on total white blood cell count in BDG1 male mice, after intraperitoneal administration at a dose of 51 mg/kg on day 3; format: functional; method in brief: as §4
Mus musculus [25] = assay: Effect of compound on total white blood cell count in BDG1 male mice, after intraperitoneal administration at a dose of 68.0 mg/kg on day 7; format: functional; method in brief: as §4
Mus musculus [26] = assay: Effect of compound on total white blood cell count in BDG1 male mice, after intraperitoneal administration at a dose of 68.0 mg/kg on day 5; format: functional; method in brief: as §4
Mus musculus [27] = assay: Effect of compound on total white blood cell count in BDG1 male mice, after intraperitoneal administration at a dose of 51 mg/kg on day 7; format: functional; method in brief: as §4
Mus musculus [28] = assay: Effect of compound on total white blood cell count in BDG1 male mice, after intraperitoneal administration at a dose of 51 mg/kg on day 5; format: functional; method in brief: as §4
Mus musculus [29] = assay: Effect of compound on total white blood cell count in BDG1 male mice, after intraperitoneal administration at a dose of 68.0 mg/kg on day 3; format: functional; method in brief: as §4

COC12[C@@H]3N[C@@H]3CN1C1=C(C(=O)C(NCc3cccs3)=C(C)C1=O)[C@@H]2COC(N)=O (some centres not stated)
Change (Mus musculus [1]): -2%
minimal effective dose (Mus musculus [2]): 3.2 mg/kg
Change (Mus musculus [3]): -11%
Change (Mus musculus [4]): -32%
T/C (Mus musculus [5]): 167%
Change (Mus musculus [6]): -33%
Change (Mus musculus [7]): -26%
Change (Mus musculus [8]): -5%
selectivity ratio [9]: 4

COC12[C@@H](COC(N)=O)C3=C(C(=O)C(C)=C(N4CC4)C3=O)N1C[C@@H]1[C@H]2N1C (some centres not stated)
Change (Mus musculus [10]): -17%
Change (Mus musculus [11]): 7%
Change (Mus musculus [12]): -20%
Change (Mus musculus [13]): 39%
Change (Mus musculus [14]): -13%
Change (Mus musculus [15]): -12.3%
Change (Mus musculus [16]): 31%
minimal effective dose (Mus musculus [17]): 0.2 mg/kg
Change (Mus musculus [18]): 1%
selectivity ratio [9]: 16
T/C (Mus musculus [19]): 248%
Change (Mus musculus [20]): 5%
Change (Mus musculus [21]): -15%
Change (Mus musculus [22]): 11%
Change (Mus musculus [23]): 25%

COC12[C@@H]3N[C@@H]3CN1C1=C(C(=O)C(NCCCl)=C(C)C1=O)[C@@H]2COC(N)=O (some centres not stated)
Change (Mus musculus [24]): -55%
Change (Mus musculus [25]): -35%
T/C (Mus musculus [5]): 190%
Change (Mus musculus [26]): -63%
Change (Mus musculus [27]): -23%
selectivity ratio [9]: 8
Change (Mus musculus [28]): -61%
Change (Mus musculus [29]): -71%
